Measurements of several laboratories.
Protocols differ between the studies behind these lines.
Adora2a: Adenosine receptor A2a (Adora2a, Rattus norvegicus, UniProt P30543)
Sterol carrier protein 2: Sterol carrier protein 2 (Aedes aegypti, UniProt Q86PR3)

| SMILES | target | read-out | action | method | notes | quantity | result |
| --- | --- | --- | --- | --- | --- | --- | --- |
| CCCCCC(C)N1CCCn2c1nc1c2c(=O)n(C)c(=O)n1C (centres unmarked) | Adora2a | ligand displacement |  | radioligand | cell membranes | Ki | 2.38 µM |
| CCCN1CCN(c2ccc(-c3cncc(Cl)c3N3CCC4(CCNC4=O)CC3)cc2)CC1 | E3 ubiquitin-protein ligase NEDD4 (Homo sapiens, UniProt P46934) | cell-free assay |  |  | lysate | Kd | 18.4 µM |
| Cc1cnc(-c2ccc(-c3ccc(NC(=O)Nc4c(F)cc(F)cc4F)cc3F)c3c2C(=O)NC3)[nH]1 | BDNF/NT-3 growth factors receptor (NTRK2, Homo sapiens, UniProt Q16620) | binding |  | competition with immobilised ligand |  | Kd | 0.0045 µM |
| CN1CCN(c2ccc(Nc3ncc4cc(C#N)c(=O)n(C5CCCC5)c4n3)cc2)CC1 | Calcium/calmodulin-dependent protein kinase type II subunit delta (CAMK2D, Homo sapiens, UniProt Q13557) | enzyme activity | inhibitor |  |  | IC50 | 1.6 µM |
| CCCCCCCCCCCCCCCC(=O)OC[C@H](COP(=O)(O)OC1[C@H](O)[C@H](O)C(OP(=O)(O)O)[C@H](O)[C@H]1O)OC(=O)CCCCCCCCCCCCCCC (some centres unmarked) | SHC-transforming protein 1 (Homo sapiens, UniProt P29353) | binding |  | fluorescence |  | Kd | 4.1 µM |
| O=C1/C(=C/c2ccco2)CCC/C1=C\c1ccco1 | Sterol carrier protein 2 | ligand displacement |  | fluorescence |  | EC50 | 62.9 µM |
| C=CN1CCCn2c1nc1c2c(=O)n(C)c(=O)n1C | Adora2a | ligand displacement |  | radioligand | cell membranes | Ki | > 25 µM |
| Cc1cc(Nc2cc3ncccc3c(N[C@@H]3C[C@H]4CC[C@@H](C3)N4CCC#N)n2)n[nH]1 | Mitogen-activated protein kinase kinase kinase 9 (MAP3K9, Homo sapiens, UniProt P80192) | binding |  | competition with immobilised ligand |  | Kd | 0.054 µM |
| O=C(/C=C/c1ccc(O)cc1)/C=C/c1ccc(O)cc1 | Sterol carrier protein 2 | ligand displacement |  | fluorescence |  | EC50 | 2.38 µM |
| N[C@@H](CCC(=O)O)C(=O)O | Metabotropic glutamate receptor 4 (Grm4, Rattus norvegicus, UniProt P31423) | ion flux | agonist |  |  | EC50 | 7.9 µM |
| CCCS(=O)(=O)Nc1ccc(F)c(C(=O)c2c[nH]c3ncc(-c4ccc(Cl)cc4)cc23)c1F | Mitogen-activated protein kinase kinase kinase 20, non-phosphorylated (MAP3K20, Homo sapiens, UniProt Q9NYL2) | binding |  | ITC |  | Kd | 0.029 µM |
